Experimental data from the EternaBench riboswitch data.

Test system: MS2 coat protein
Experiment: apparent Kd, MS2 coat protein; higher = weaker binding; RNA-MaP array
In short: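 RNA designs were transcribed from sequenced DNA templates on an Illumina sequencing chip and then incubated at room temperature with fluorescently labeled MS2 coat protein at 1.5 nM to 3 μM, with or without input ligand, in Tris-HCl pH 7.5 buffer containing KCl, MgCl2, BSA, DTT, tRNA and Tween20. Incubation lasted 0.8–1.5 h at the lowest protein concentrations and 10–20 min at the highest. Apparent Kd is the median of binding-curve fits made for each cluster. Designs measured on fewer than 10 clusters were excluded.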

[1] = designed as: ON switch for flavin mononucleotide, no ligand
[2] = ligand present: flavin mononucleotide, designed as: ON switch for flavin mononucleotide
[3] = designed as: OFF switch for flavin mononucleotide, no ligand
[4] = ligand present: flavin mononucleotide, designed as: OFF switch for flavin mononucleotide

| Sequence | apparent Kd [3] [nM] | apparent Kd [4] [nM] | also measured |
| --- | --- | --- | --- |
| UAUGGACAUGAGGAUCACCCAUGUGGUAGAUGCUUAGGAUAUUAGACAGGAUACAUGUACUAAGAAGGAAGAUGGU | – | – | apparent Kd [1]: 266 nM; apparent Kd [2]: 102 nM |
| CGUUAAGAAUCGGCCGCCACUCCAUACGUGUGAAUCGCGGAUCGACAUGAGGAUCACCCAUGUCGGAGGACCGGGAUCCUCUUUC | – | – | apparent Kd (designed as: ON switch for tryptophan, no ligand): 35 nM; apparent Kd (ligand present: tryptophan, designed as: ON switch for tryptophan): 23.3 nM |
| UACAUGAGGAUCACCCAUGUCAAUUGUAGAUCGCUCAACGGCAGAAGGCGCAACCCGAUCGGGAGCGAGGAUAUGCCUCGUUAA | 26.5 | 27.1 | – |
| UCAAGUGAACCAUGGAAACAUUCAAUAGAUACCAGCAUUAAAACCUGCCCUUGGCAGCUAUGAACAUGAGGAUCACCCAUGUGAA | – | – | apparent Kd (designed as: OFF switch for theophylline, no ligand): 18.5 nM; apparent Kd (ligand present: theophylline, designed as: OFF switch for theophylline): 71.4 nM |
| AUUAGGCGGCAGAAGGCCCAUACCCGGACAUGAGGAUCACCCAUGUACUCGUUUCGCCAUAUCAGGGAGGAUAUGCCAACAACU | 17.5 | 15.8 | – |
| UCCUCGUUAGGAUAUGCCCACAUACACAGUUGUGAACUCUGGCAGAAGGAACAUGAGGAUCACCCAUGUAUAUA | 89.3 | 230 | – |
| CGAUCCUUGCAGAAGGACUAAAACCAAAUACCAGUAGGAUAUGCAACAUGAGGAUCACCCAUGUGACGAAGGAUGCGGGAAAUA | 8.82 | 8.69 | – |
| CAUCCAACACAAGGAUAUUGGACGUUUUUCAGCGCACAUGAGGAUCACCCAUGUACAAGGGAGUACAAGAAGGUGUUUUGGAUC | – | – | apparent Kd [1]: 27.1 nM; apparent Kd [2]: 9.49 nM |
| ACUCCCGCAGAAGGAUAUCCUGACUGAACGAUCGACAUGAGGAUCACCCAUGUGUCUCCGUCGAGGGAGAAGGUCUGCUGUGAC | – | – | apparent Kd [1]: 18.7 nM; apparent Kd [2]: 7.98 nM |
| ACGAAUGGUUCAACAUGAGGAUCACCCAUGUGAUCUUCCAUUCAGGAUAUGUGUAGUAGAUCUCAACAGAAGGGAAUAAAAUAG | 35.8 | 38.7 | – |
| UGGGAACGAGGAUAUACAUGAGGAUCACCCAUGUUCAAGAUUCGGGUAUAAUGCCUCAGUAGAAGGCGUAAGCA | 107 | 108 | – |
| GAUUUUAGUGAAGGAUAUACAAACAACAUGAGGAUCACCCAUGUCUGGAAUGAUCGCAGGGCCCGGUAGAAGGUCAUCAGAAAG | 31.1 | 24 | – |
| GUGUCUUGGGAGGAUAUCCACUUCACGUCAUAUGGAGAAGGCCCGACAUGAGGAUCACCCAUGUGGUAACUGGC | 25.7 | 28.7 | – |
| CUUACACAUGAGGAUCACCCAUGUCAUGAUACCAGCCAAUACACUGGCCCUUGGCAGCAUCUCAGCCUCAGCUACAUUGACUGAC | – | – | apparent Kd (designed as: ON switch for theophylline, no ligand): 19.9 nM; apparent Kd (ligand present: theophylline, designed as: ON switch for theophylline): 27.1 nM |
| CUGAAGUAAGGAUAUAUAUACCAUAGACCAUUAAAGACAUUAUAGAAGGUACAUGAGGAUCACCCAUGUGGGAA | 29.9 | 26.4 | – |
| GAUACUACAUAGAAGGUACCGAUGAGCAAUUAACAAUGUGCGGCAACAUGAGGAUCACCCAUGUGUAAGGAUAUAUGCAGAACA | 20.9 | 15.5 | – |
| CAUUUACAUGAGGAUCACCCAUGUUAGUAAUGCUGAGGAUAUGGUCCACGCUCCUAUUUACCAGAAGGCAGUCUUG | – | – | apparent Kd [1]: 19.2 nM; apparent Kd [2]: 13.8 nM |
| AUGUAGUGCGAGAAGGACUCCCUCUUACACAUGAGGAUCACCCAUGUGCCCUCAAGCUAGACCGAGUAGGAUAUCGACCGCGCC | 60 | 43.6 | – |
| AUCAUCAGUUCGGCCGCCACUGUUUGGCACAGUUGUAUCGUACAUGAGGAUCACCCAUGUCACCACAGGACCGGGAACGCCGUCG | – | – | apparent Kd (designed as: OFF switch for tryptophan, no ligand): 16.1 nM; apparent Kd (ligand present: tryptophan, designed as: OFF switch for tryptophan): 17.3 nM |
| AGCCGUUGGGAUAGACAUGAGGAUCACCCAUGUAAAAGCGAAGAGGAUAUCAGAAUUAAGACAACAGAGAAGGCAUAAAUACAA | – | – | apparent Kd [1]: 38.1 nM; apparent Kd [2]: 28.3 nM |
| GGAUACAGGAUAGGAUAUUCUGGGCCUUACAUGAGGAUCACCCAUGUGGAUUUUAUAUAUAGCCGGAAGAAGGAUCAACAGGUG | 11.8 | 9.21 | – |
| GUGUUAUAUCCGUAACAUGAGGAUCACCCAUGUGUGAGAUCGAAGGAUAUCUGUCUGAGCUCAAAAGAGAAGGUCGAUACAAUG | 57.6 | 44.9 | – |
| CCGACCCAAGGAUAUACAUGAGGAUCACCCAUGUAUAAAAUAUACCAAGGUAAAAUAUGUAGAAGGAGGAUAUG | 6.54 | 6.17 | – |
